Reference: ChEMBL document CHEMBL2429774, “Synthesis and biological evaluation of novel 1,6-diaryl pyridin-2(1H)-one analogs” (Eur J Med Chem, 2013)
Calls of active or inactive are those of the source. No cut-off for these calls is given here.

Columns and labels:
HepG2 [1] = assay: Cytotoxicity against human HepG2 cells after 72 hrs by spectrophotometry; type: functional, cell-based; details: HepG2, 72 h
Procedure, shortened: (§1)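 Cells grown as monolayers in DMEM with 10% FBS, penicillin and streptomycin at 37 °C, 5% CO₂. Seeded at 5 × 10³ cells/well and exposed for 72 h. Medium changed, then another day of incubation. XTT (1 mg/mL) plus PMS added in serum-free medium for 4 h at 37 °C, read at 492 nm. Percent of control growth = treated/control absorbance × 100 (n = 3). GI50 taken from the linear portion of the curve.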

SK-OV-3 = assay: Cytotoxicity against human SKOV3 cells after 72 hrs by spectrophotometry; type: functional, cell-based; details: SK-OV-3, 72 h; procedure, shortened: as §1
H22 [2] = assay: Antitumor activity against mouse H22 cells transfected in nude mouse assessed as tumor growth inhibition at 10 mg/kg, qd after 7 days relative to control; type: functional; details: H22, 168 h, read-out: TGI
Procedure, shortened: (§2)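 Female SPF/ICR athymic nude mice, 4–5 weeks old (24 ± 2 g), received H22 cells (1 × 10⁶ per animal) s.c. into the armpit. Dosing started once tumors were detectable by fluorescent macro-imaging and was given once daily for 7 days. Animals were then killed and solid tumors excised and weighed. Inhibition = (mean vehicle tumor weight − mean treated)/mean vehicle × 100%. n = 6 per group at start.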

HepG2 [3] = assay: Cell cycle arrest in human HepG2 cells assessed as accumulation at G2/M phase at 62.5 nM after 24 hrs by flow cytometry; type: functional, cell-based
Procedure, shortened: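 After treatment, cells were harvested, washed in PBS and resuspended in 1 mL 0.1% sodium citrate containing 0.05 mg propidium iodide and 50 µg RNase for 30 min at room temperature in the dark. DNA content was measured by flow cytometry, with at least three experiments run.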

H22 [4] = assay: Antitumor activity against mouse H22 cells transfected in nude mouse assessed as tumor growth inhibition at 200 mg/kg, qd after 7 days relative to control; type: functional; details: H22, 168 h, read-out: TGI; procedure, shortened: as §2
H22 [5] = assay: Antitumor activity against mouse H22 cells transfected in nude mouse assessed as tumor growth inhibition at 50 mg/kg, qd after 7 days relative to control; type: functional; details: H22, 168 h, read-out: TGI; procedure, shortened: as §2

Row | SMILES | IC50 (HepG2 [1]) | IC50 (SK-OV-3) | inhibition in vivo at 10 mg/kg (H22 [2]) | Activity (HepG2 [3]) | inhibition in vivo at 200 mg/kg (H22 [4]) | inhibition in vivo at 50 mg/kg (H22 [5])
1 | COc1cc(-c2cccc(=O)n2-c2cccc(F)c2)cc(OC)c1OC | 73 nM | 340 nM | – | – | – | –
2 | COc1cc(-n2c(-c3cccc4cc[nH]c34)cccc2=O)cc(OC)c1OC | 2400 nM | 138 nM | – | – | – | –
3 | COc1ccc(-n2c(-c3cc(OC)c(OC)c(OC)c3)cccc2=O)cc1 | 5740 nM | 1540 nM | – | – | – | –
4 | COc1ccc(-c2cccc(=O)n2-c2cc(OC)c(OC)c(OC)c2)cc1OCc1ccccc1 | 269 nM | 2310 nM | – | – | – | –
5 | COc1cc(-n2c(-c3ccc(OC(F)(F)F)cc3)cccc2=O)cc(OC)c1OC | 1960 nM | 461 nM | – | – | – | –
6 | COc1cc(-c2cccc(=O)n2-c2ccc([N+](=O)[O-])cc2)cc(OC)c1OC | 941 nM | 311 nM | – | – | – | –
7 | CC(=O)O[C@H]1C(=O)[C@@]2(C)[C@H]([C@H](OC(=O)c3ccccc3)[C@]3(O)C[C@H](OC(=O)[C@H](O)[C@@H](NC(=O)c4ccccc4)c4ccccc4)C(C)=C1C3(C)C)[C@]1(OC(C)=O)CO[C@@H]1C[C@@H]2O [PACLITAXEL] | 6 nM | 12 nM | 47% | – | – | –
8 | COc1ccc(-c2cccc(=O)n2-c2cc(OC)c(OC)c(OC)c2)cc1O | < 10 nM | < 10 nM | – | inactive | 40% | 27%
9 | COc1cc(-n2c(-c3ccc4c(c3)OCO4)cccc2=O)cc(OC)c1OC | < 10 nM | 64 nM | – | inactive | 27% | 17%
10 | COc1cc(-c2cccc(=O)n2-c2ccc(F)cc2)cc(OC)c1OC | > 100000 nM | 9740 nM | – | – | – | –
11 | COc1cc(-n2c(-c3cccc(O)c3)cccc2=O)cc(OC)c1OC | 34 nM | 1460 nM | – | – | – | –
12 | COc1cc(-c2cccc(=O)n2-c2cc(OC)c(OC)c(OC)c2)cc(OC)c1OC | 5460 nM | 844 nM | – | – | – | –
13 | COc1cc(-n2c(-c3cccc(F)c3)cccc2=O)cc(OC)c1OC | 159 nM | 472 nM | – | – | – | –
14 | COc1ccc(-c2cccc(=O)n2-c2cc(OC)c(OC)c(OC)c2)cc1OC | 513 nM | 545 nM | – | – | – | –
15 | COc1ccc(-c2cccc(=O)n2-c2cc(OC)c(OC)c(OC)c2)cc1 | < 10 nM | < 10 nM | – | inactive | 54% | 41%
16 | COc1cc(-c2cccc(=O)n2-c2ccc(C(F)(F)F)cc2)cc(OC)c1OC | 10200 nM | 1920 nM | – | – | – | –
17 | COc1cc(-n2c(-c3ccncc3)cccc2=O)cc(OC)c1OC | 1780 nM | 1780 nM | – | – | – | –
18 | COc1cc(-c2cccc(=O)n2-c2ccc3c(c2)OCO3)cc(OC)c1OC | 5410 nM | 14000 nM | – | – | – | –
19 | COc1ccc(-n2c(-c3cc(OC)c(OC)c(OC)c3)cccc2=O)cc1O | 1220 nM | 1220 nM | – | – | – | –
20 | COc1ccc(-n2c(-c3cc(OC)c(OC)c(OC)c3)cccc2=O)cc1OCc1ccccc1 | 3040 nM | 25500 nM | – | – | – | –
21 | COc1ccc(-n2c(-c3cc(OC)c(OC)c(OC)c3)cccc2=O)cc1OC | 4870 nM | 14300 nM | – | – | – | –
22 | COc1ccc(-c2cccc(=O)n2-c2cc(OC)c(OC)c(OC)c2)cc1C | 129 nM | 583 nM | – | – | – | –
23 | COc1cc(-c2cccc(=O)n2-c2ccncc2)cc(OC)c1OC | 2520 nM | 3020 nM | – | – | – | –
24 | COc1cc(-n2c(-c3ccc([N+](=O)[O-])cc3)cccc2=O)cc(OC)c1OC | < 10 nM | 201 nM | – | inactive | 61% | 31%
